Assay results reported in ChEMBL document CHEMBL5390271, “Targeting Glial Cells by Organic Anion-Transporting Polypeptide 1C1 (OATP1C1)-Utilizing l-Thyroxine-Derived Prodrugs” (J Med Chem, 2023).

Key:
[1] = Chemical stability in Tris-HCI buffer at pH 7.4 at 100 uM and measured after 24 hrs by HPLC analysis; assay type: physicochemical; details: pH 7.4, 24 h
Method in brief: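 Prodrug (100 μM initial, from 10 mM DMSO stock; 2% DMSO) incubated at 37 °C in 50 mM Tris–HCl pH 7.4 for 24 h. Samples taken at intervals, quenched 1:1 with ACN, analysed by HPLC-UV (230–240 nm). Pseudo-first-order t1/2 taken from the slope of log remaining prodrug vs time.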

[2] = Drug uptake in mouse Astrocyte cells expressing OATPIC4/5/6 at 100 uM incubated for 30 mins in presence of naringin by liquid scintillation counter analysis; assay type: ADME, cell-based; details: 0.5 h
Method in brief: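 Astrocytes preincubated 10 min with naringin (100 μM), then incubated with substrate (100 μM) plus naringin in HBSS pH 7.4 for 30 min at 37 °C. Uptake normalized to protein and expressed relative to control; one-way ANOVA with Dunnett's test.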

[3] = Drug uptake in human U-87 MG cells expressing OATPIC1 at 100 uM incubated for 30 mins in presence of diclofenac by HPLC analysis; assay type: ADME, cell-based; details: u-87mg atcc, 0.5 h
Method in brief: (§1)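 U-87MG cells preincubated 10 min with diclofenac or flufenamic acid (100 μM), then co-incubated with the compound (100 μM) plus inhibitor in HBSS pH 7.4 for 30 min at 37 °C. Uptake quantified by HPLC, normalized to protein and expressed as % of control. One-way ANOVA with Dunnett's test; n = 3.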

[4] = Drug uptake in human U-87 MG cells expressing OATPIC1 at 100 uM incubated for 30 mins in presence of flufenamic acid by HPLC analysis; assay type: ADME, cell-based; details: u-87mg atcc, 0.5 h; method in brief: as §1
[5] = Prodrug conversion in human U-87 MG cells expressing OATPIC1 assessed as OATPIC1 mediated drug release at 100 uM incubated for 30 mins by HPLC analysis; assay type: ADME, cell-based; details: u-87mg atcc, 0.5 h
Method in brief: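 U-87MG cells incubated with prodrug at 100 μM for 30 min at 37 °C in HBSS. Released parent drug in cell lysate measured by HPLC and normalized to protein, alongside uptake of the parent drug itself; n = 3–6.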

[6] = Drug uptake in human U-87 MG cells expressing OATPIC1 assessed as Vmax at 200 uM incubated for 30 mins by Michaelis-Menten analysis; assay type: ADME, cell-based; details: u-87mg atcc, 0.5 h
Method in brief: (§2)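 U-87MG cells seeded at 1 × 10^5/well and used 1 day later. After 10 min preincubation in HBSS pH 7.4 at 37 °C, compounds added at 5–400 μM for 30 min at 37 °C. Cells washed with ice-cold HBSS, lysed in 0.1 M NaOH, acidic-ACN precipitated, analysed by HPLC against a spiked lysate standard curve, and normalized to Bradford protein. Km/Vmax fitted by Michaelis–Menten; n = 3 biological replicates.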

[7] = Drug uptake in mouse Astrocyte cells expressing OATPIC4/5/6 assessed as Vmax at 200 uM incubated for 30 mins by Michaelis-Menten analysis; assay type: ADME, cell-based; details: 0.5 h
Method in brief: (§3)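 Primary astrocytes from neonatal (P0–2) C57BL/6JOlaHsd pups, microglia removed at day 7, seeded at 10^4 cells/well 3 days before assay. Substrate added at 5–400 μM in HBSS pH 7.4 for 30 min at 37 °C. [3H]-estrone-3-sulfate measured by liquid scintillation and prodrugs by HPLC; normalized to protein. Km/Vmax fitted by Michaelis–Menten.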

[8] = Prodrug conversion in JAXC57BL/6 mouse brain assessed as total amount of prodrug and ketoprofen level at 25 micromol/kg,ip and measured after 30 mins by LC-MS/MS analysis; assay type: ADME, tissue-based; details: in vivo, 0.5 h, dose 25 µmol/kg
Method in brief: (§4)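 Male C57BL/6J mice, seven weeks old, given an ip bolus of 25 μmol/kg. Formulation 2.5 mM in saline with 30% Macrogol 15-hydroxystearate and 3% DMSO. Pentobarbital anaesthesia, then transcardial perfusion with ice-cold saline for 1 min. Whole brain (minus cerebellum and pons) taken at 30 min, homogenized in Tris pH 7.4, ACN-precipitated with labetalol internal standard, and quantified by LC–MS/MS in nmol/g.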

[9] = Drug uptake in JAXC57BL/6 mouse brain at 25 micromol/kg,ip and measured after 30 mins by LC-MS/MS analysis; assay type: ADME, tissue-based; details: in vivo, 0.5 h, dose 25 µmol/kg; method in brief: as §4
[10] = Drug uptake in mouse Astrocyte cells expressing OATPIC4/5/6 at 5 to 400 uM incubated for 30 mins by liquid scintillation counter analysis; assay type: ADME, cell-based; details: 0.5 h, dose 5-400 µM; method in brief: as §3
[11] = Drug uptake in mouse Astrocyte cells expressing OATPIC4/5/6 at pH 4.5 to 8.5 at 100 uM incubated for 30 mins by liquid scintillation counter analysis; assay type: ADME, cell-based; details: pH 4.5, 0.5 h
Method in brief: (§5)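 Mouse primary astrocytes incubated with [3H]-estrone-3-sulfate for 30 min at 37 °C in HBSS at pH 4.5–8.5 (MES or HEPES buffer). At pH 7.4, uptake was also run with choline chloride in place of Na+. Read by liquid scintillation counting and normalized to protein; n = 3 biological replicates.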

[12] = Drug uptake in mouse Astrocyte cells expressing OATPIC4/5/6 at 100 uM incubated for 30 mins in presence of Na+ ions by liquid scintillation counter analysis; assay type: ADME, cell-based; details: 0.5 h; method in brief: as §5
[13] = Drug uptake in mouse Astrocyte cells expressing OATPIC4/5/6 at 100 uM incubated for 30 mins in absence of Na+ ions by liquid scintillation counter analysis; assay type: ADME, cell-based; details: 0.5 h; method in brief: as §5
[14] = Drug uptake in human U-87 MG cells expressing OATPIC1 at 5 to 400 uM incubated for 30 mins by HPLC analysis; assay type: ADME, cell-based; details: u-87mg atcc, 0.5 h, dose 5-400 µM; method in brief: as §2
[15] = Drug uptake in human U-87 MG cells expressing OATPIC1 at pH 4.5 to 8.5 at 100 uM incubated for 30 mins by HPLC analysis; assay type: ADME, cell-based; details: u-87mg atcc, pH 4.5, 0.5 h
Method in brief: (§6)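 U-87MG cells incubated with T4 for 30 min at 37 °C in HBSS buffered with HEPES (pH 7.4, 8.5) or MES (pH 4.5–6.5). For Na+-free conditions, choline chloride replaced NaCl at pH 7.4. Lysates analysed by HPLC and normalized to protein; mean ± SD, n = 3 biological replicates.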

[16] = Drug uptake in human U-87 MG cells expressing OATPIC1 at 100 uM incubated for 30 mins in presence of Na+ ions by HPLC analysis; assay type: ADME, cell-based; details: u-87mg atcc, 0.5 h; method in brief: as §6
[17] = Drug uptake in human U-87 MG cells expressing OATPIC1 at 100 uM incubated for 30 mins in absence of Na+ ions by HPLC analysis; assay type: ADME, cell-based; details: u-87mg atcc, 0.5 h; method in brief: as §6

Stability [1]	Drug uptake [2]	Drug uptake [3]	Drug uptake [4]	Drug metabolism [5]	SMILES	also measured
Stable	Not Active	Not Active	Not Active	Metabolite_Detected	CC(C(=O)Oc1c(I)cc(C[C@H](N)C(=O)O)cc1I)c1ccc(-c2ccccc2)c(F)c1 (stereo not given in full)	
Stable	Not Active	Active	Active	Metabolite_Detected	CC(C(=O)Oc1c(I)cc(C[C@H](N)C(=O)O)cc1I)c1cccc(C(=O)c2ccccc2)c1 (stereo not given in full)	Vmax [6]: 1.27 nmol/min/mg
Stable	Active	Active	Active	Metabolite_Detected	COc1ccc2cc([C@H](C)C(=O)Oc3c(I)cc(C[C@H](N)C(=O)O)cc3I)ccc2c1	
Stable	Not Active	Not Active	Not Active	Metabolite_Detected	CC(C(=O)Oc1c(I)cc(Oc2c(I)cc(C[C@H](N)C(=O)O)cc2I)cc1I)c1ccc(-c2ccccc2)c(F)c1 (stereo not given in full)	

More lines, now with the values behind:

SMILES	Stability [1]	Drug uptake [2]	Drug uptake [3]	Drug uptake [4]	Drug metabolism [5]	also measured
N[C@@H](Cc1cc(I)c(Oc2cc(I)c(OC(=O)c3ccccc3O)c(I)c2)c(I)c1)C(=O)O	Stable	Not Active	Active	Active	Metabolite_Detected	
N[C@@H](Cc1cc(I)c(OC(=O)c2ccccc2O)c(I)c1)C(=O)O	Stable	Not Active	Active	Active	Metabolite_Detected	
COc1ccc2cc([C@H](C)C(=O)Oc3c(I)cc(Oc4c(I)cc(C[C@H](N)C(=O)O)cc4I)cc3I)ccc2c1	Stable	Active	Not Active	Active	Metabolite_Detected	
CC(C(=O)Oc1c(I)cc(Oc2c(I)cc(C[C@H](N)C(=O)O)cc2I)cc1I)c1cccc(C(=O)c2ccccc2)c1 (stereo not given in full)	Stable	Not Active	Not Active	Not Active	Metabolite_Detected	Vmax [7]: 5.5 nmol/min/mg; Drug uptake [8]: 0.78 nmol/g
CC(C(=O)O)c1cccc(C(=O)c2ccccc2)c1 (racemic) [KETOPROFEN]						Drug uptake [9]: 0.22 nmol/g
C[C@]12CC[C@@H]3c4ccc(OS(=O)(=O)O)cc4CC[C@H]3[C@@H]1CCC2=O [ESTRONE SULFURIC ACID]		Not Active				Drug uptake [10]: Active; Drug uptake [11]: Active; Drug uptake [12]: Active; Drug uptake [13]: Active
N[C@@H](Cc1cc(I)c(Oc2cc(I)c(O)c(I)c2)c(I)c1)C(=O)O [LEVOTHYROXINE]			Not Active	Not Active		Drug uptake [14]: Active; Drug uptake [15]: Active; Drug uptake [16]: Active; Drug uptake [17]: Active
